Assay results as given in ChEMBL document CHEMBL2390884, “Design, synthesis and antiproliferative activity studies of novel 1,2,3-triazole-dithiocarbamate-urea hybrids” (Eur J Med Chem, 2013).
pIC50: −log10 of the molar value.

How the values were obtained:
MGC-803 [1] = test: Cytotoxicity against human MGC803 cells after 72 hrs by MTT assay; format: functional, cell-based; settings: MGC-803, 72 h
MGC-803 [2] = test: Cell cycle arrest in human MGC803 cells assessed as accumulation at S phase at 0.5 uM after 24 hrs by propidium iodide staining-based flow cytometry; format: functional
Method in brief: (§1)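 Exponentially growing MGC-803 cells (5×10^5) treated at 0, 0.25, 0.5 or 1.0 µmol/L for 12 or 24 h; cells collected, fixed in ice-cold 70% ethanol, treated with buffer containing RNAse A and 0.1% Triton X-100, stained with PI; DNA content analysed by flow cytometry to give percentages of cells in G1, S and G2/M phases.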

HEK293 = test: Cytotoxicity against human HEK293 cells up to 70 uM after 72 hrs by MTT assay; format: cell-based; settings: hek293, 72 h
Method in brief: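 HEK293 cells seeded at 5×10^3 per well, grown 24 h at 37°C, then medium replaced with compound-containing medium over a concentration range; 72 h exposure; MTT (5 mg/mL stock) added for 4 h at 37°C, formazan dissolved in DMSO, absorbance read at 570 nm. Triplicate per concentration, experiment repeated three times.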

MGC-803 [3] = test: Cell cycle arrest in human MGC803 cells assessed as accumulation at S phase at 0.25 uM after 12 hrs by propidium iodide staining-based flow cytometry; format: functional; method in brief: as §1
MGC-803 [4] = test: Induction of apoptosis in human MGC803 cells assessed as necrotic cells at 0.5 uM after 12 hrs by AnnexinV-FITC/propidium iodide staining-based flow cytometry (reference value: 2.4 %); format: functional
MGC-803 [5] = test: Induction of apoptosis in human MGC803 cells assessed as late apoptotic cells at 1 uM after 12 hrs by AnnexinV-FITC/propidium iodide staining-based flow cytometry (reference value: 3.0 %); format: functional
MGC-803 [6] = test: Cell cycle arrest in human MGC803 cells assessed as reduction in S phase accumulation at 0.25 to 1 uM by propidium iodide staining-based flow cytometry; format: functional; settings: TDE = time-dependent effect; method in brief: as §1
MGC-803 [7] = test: Induction of apoptosis in human MGC803 cells assessed as necrotic cells at 1 uM after 12 hrs by AnnexinV-FITC/propidium iodide staining-based flow cytometry (reference value: 2.4 %); format: functional
MGC-803 [8] = test: Induction of apoptosis in human MGC803 cells assessed as late apoptotic cells at 0.25 uM after 12 hrs by AnnexinV-FITC/propidium iodide staining-based flow cytometry (reference value: 3.0 %); format: functional
MGC-803 [9] = test: Induction of apoptosis in human MGC803 cells at 0.25 to 1 uM after 12 hrs by AnnexinV-FITC/propidium iodide staining-based flow cytometry (reference value: 2.8 %); format: functional
MGC-803 [10] = test: Cell cycle arrest in human MGC803 cells assessed as accumulation at S phase at 1 uM after 12 hrs by propidium iodide staining-based flow cytometry; format: functional; method in brief: as §1

With `CC(C)NC(=O)N1CCN(C(=S)SCc2cn(Cc3ccc(F)cc3)nn2)CC1` the pIC50 (MGC-803 [1]) was 6.12, the Activity (MGC-803 [2]) was 20.57% and the Activity (HEK293) was “Non-toxic”. The Activity (MGC-803 [3]) was 40.91%, the Activity (MGC-803 [4]) was 0.8% and the Activity (MGC-803 [5]) was 2.4%. For the same compound, the Activity (MGC-803 [6]) was “tde”, the Activity (MGC-803 [7]) was 1.2% and the Activity (MGC-803 [8]) was 2.2%. For the same compound, the Activity (MGC-803 [9]) was 31.4% and the Activity (MGC-803 [10]) was 12.65%.
